Data published in ChEMBL document CHEMBL1781892, “Microwave assisted synthesis and structure-activity relationship of 4-hydroxy-N'-[1-phenylethylidene]-2H/2-methyl-1,2-benzothiazine-3-carbohydrazide 1,1-dioxides as anti-microbial agents” (2011).

Legend:
Type in all cases: functional
Curvularia australiensis [1] = assay: Antifungal activity against Drechslera australiensis using 1 x 10^5 spore/100 uL assessed as 99.5% fungal killing of original inoculum after 72 hrs by microdilution method
Aspergillus fumigatus [2] = assay: Antifungal activity against Aspergillus fumigatus using 1 x 10^5 spore/100 uL after 72 hrs by microdilution method
Aspergillus flavus [3] = assay: Antifungal activity against Aspergillus flavus using 1 x 10^5 spore/100 uL assessed as 99.5% fungal killing of original inoculum after 72 hrs by microdilution method
Aspergillus niger [4] = assay: Antifungal activity against Aspergillus niger using 1 x 10^5 spore/100 uL assessed as 99.5% fungal killing of original inoculum after 72 hrs by microdilution method
Trichoderma viride [5] = assay: Antifungal activity against Trichoderma viride using 1 x 10^5 spore/100 uL after 72 hrs by microdilution method
Aspergillus niger [6] = assay: Antifungal activity against Aspergillus niger using 1 x 10^5 spore/100 uL after 72 hrs by microdilution method
[7] = Antifungal activity against Trichoderma reesei using 1 x 10^5 spore/100 uL assessed as 99.5% fungal killing of original inoculum after 72 hrs by microdilution method
Trichoderma viride [8] = assay: Antifungal activity against Trichoderma viride using 1 x 10^5 spore/100 uL assessed as 99.5% fungal killing of original inoculum after 72 hrs by microdilution method
Curvularia australiensis [9] = assay: Antifungal activity against Drechslera australiensis using 1 x 10^5 spore/100 uL after 72 hrs by microdilution method
Aspergillus flavus [10] = assay: Antifungal activity against Aspergillus flavus using 1 x 10^5 spore/100 uL after 72 hrs by microdilution method
[11] = Antifungal activity against Trichoderma reesei using 1 x 10^5 spore/100 uL after 72 hrs by microdilution method
Procedure, shortened: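 Spores washed from malt agar cultures with sterile 0.85% saline plus 0.1% Tween 80, adjusted to about 1.0×10^5 per 100 µl well. Compounds from a 1 mg/ml DMSO stock were serially diluted in malt broth with inoculum in 96-well plates and incubated 72 h at 28 °C. MIC is the lowest concentration with no visible growth under a binocular microscope. DMSO served as negative control.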

Aspergillus fumigatus [12] = assay: Antifungal activity against Aspergillus fumigatus using 1 x 10^5 spore/100 uL assessed as 99.5% fungal killing of original inoculum after 72 hrs by microdilution method
Bacillus cereus = assay: Antibacterial activity against Bacillus cereus using 1 x 10^4 CFU/ml inoculum after 24 hrs by microdilution method
Bacillus thuringiensis = assay: Antibacterial activity against Bacillus thuringiensis using 1 x 10^4 CFU/ml inoculum after 24 hrs by microdilution method
Bacillus subtilis = assay: Antibacterial activity against Bacillus subtilis using 1 x 10^4 CFU/ml inoculum after 24 hrs by microdilution method
Staphylococcus aureus = assay: Antibacterial activity against Staphylococcus aureus using 1 x 10^4 CFU/ml inoculum after 24 hrs by microdilution method
Escherichia coli = assay: Antibacterial activity against Escherichia coli using 1 x 10^4 CFU/ml inoculum after 24 hrs by microdilution method
Pseudomonas aeruginosa = assay: Antibacterial activity against Pseudomonas aeruginosa using 1 x 10^4 CFU/ml inoculum after 24 hrs by microdilution method

| SMILES | MFC (Curvularia australiensis [1]) | MIC (Aspergillus fumigatus [2]) | MFC (Aspergillus flavus [3]) | MFC (Aspergillus niger [4]) | MIC (Trichoderma viride [5]) | MIC (Aspergillus niger [6]) | MFC [7] | MFC (Trichoderma viride [8]) | MIC (Curvularia australiensis [9]) | MIC (Aspergillus flavus [10]) | MIC [11] | MFC (Aspergillus fumigatus [12]) | MIC (Bacillus cereus) | MIC (Bacillus thuringiensis) | MIC (Bacillus subtilis) | MIC (Staphylococcus aureus) | MIC (Escherichia coli) | MIC (Pseudomonas aeruginosa) |
| --- | --- | --- | --- | --- | --- | --- | --- | --- | --- | --- | --- | --- | --- | --- | --- | --- | --- | --- |
| NNC(=O)C1=C(O)c2ccccc2S(=O)(=O)N1 | >200 ×10⁻² umol | >100 ×10⁻² umol | >200 ×10⁻² umol | >200 ×10⁻² umol | >100 ×10⁻² umol | >100 ×10⁻² umol | > 200 ×10⁻² µmol | >200 ×10⁻² umol | >100 ×10⁻² umol | >100 ×10⁻² umol | > 100 ×10⁻² µmol | >200 ×10⁻² umol |  |  |  |  |  |  |
| C/C(=N\NC(=O)C1=C(O)c2ccccc2S(=O)(=O)N1C)c1ccccc1Cl | 126.5 ×10⁻² umol | 76.1 ×10⁻² umol | 170.2 ×10⁻² umol | 167.9 ×10⁻² umol | 66.5 ×10⁻² umol | 88.6 ×10⁻² umol | 119 ×10⁻² µmol | 133.1 ×10⁻² umol | 63.6 ×10⁻² umol | 87.1 ×10⁻² umol | 61.1 ×10⁻² µmol | 144.6 ×10⁻² umol | 10.8 ×10⁻² umol | 12 ×10⁻² umol | 11 ×10⁻² umol | 30.7 ×10⁻² umol | 31.7 ×10⁻² umol | 32.6 ×10⁻² umol |
| C/C(=N\NC(=O)C1=C(O)c2ccccc2S(=O)(=O)N1)c1ccccc1Br | 158.4 ×10⁻² umol | 83.8 ×10⁻² umol | 177.7 ×10⁻² umol | 186.8 ×10⁻² umol | 75.6 ×10⁻² umol | 93.2 ×10⁻² umol | 147 ×10⁻² µmol | 142.4 ×10⁻² umol | 76.3 ×10⁻² umol | 90 ×10⁻² umol | 74.8 ×10⁻² µmol | 157.3 ×10⁻² umol |  |  |  |  |  |  |
| C/C(=N\NC(=O)C1=C(O)c2ccccc2S(=O)(=O)N1C)c1ccc(Cl)c(Cl)c1 | 122.6 ×10⁻² umol | 68.1 ×10⁻² umol | 150 ×10⁻² umol | 149.5 ×10⁻² umol | 61.2 ×10⁻² umol | 75 ×10⁻² umol | 158 ×10⁻² µmol | 122.5 ×10⁻² umol | 61.5 ×10⁻² umol | 75 ×10⁻² umol | 59 ×10⁻² µmol | 136.3 ×10⁻² umol |  |  |  |  |  |  |
| C/C(=N\NC(=O)C1=C(O)c2ccccc2S(=O)(=O)N1)c1ccccc1Cl | 125.1 ×10⁻² umol | 76.2 ×10⁻² umol | 164.6 ×10⁻² umol | 179.1 ×10⁻² umol | 66.8 ×10⁻² umol | 89.6 ×10⁻² umol | 123 ×10⁻² µmol | 123.9 ×10⁻² umol | 63.8 ×10⁻² umol | 87.3 ×10⁻² umol | 61.4 ×10⁻² µmol | 150.4 ×10⁻² umol | 11.5 ×10⁻² umol | 12.1 ×10⁻² umol | 11.4 ×10⁻² umol | 31.3 ×10⁻² umol | 32.5 ×10⁻² umol |  |
| c1ccc(-c2ccc(C(c3ccccc3)n3ccnc3)cc2)cc1 (stereo unspecified) [BIFONAZOLE] | 75 ×10⁻² umol | 48 ×10⁻² umol | 64 ×10⁻² umol | 64 ×10⁻² umol | 64 ×10⁻² umol | 48 ×10⁻² umol | 78 ×10⁻² µmol | 80 ×10⁻² umol | 57.5 ×10⁻² umol | 48 ×10⁻² umol | 60.2 ×10⁻² µmol | 64 ×10⁻² umol |  |  |  |  |  |  |
| C/C(=N\NC(=O)C1=C(O)c2ccccc2S(=O)(=O)N1)c1ccc(Cl)c(Cl)c1 | 123.4 ×10⁻² umol | 68.1 ×10⁻² umol | 150.3 ×10⁻² umol | 150.2 ×10⁻² umol | 61.3 ×10⁻² umol | 75.2 ×10⁻² umol | 108 ×10⁻² µmol | 118.7 ×10⁻² umol | 61.8 ×10⁻² umol | 75.2 ×10⁻² umol | 59.2 ×10⁻² µmol | 136.2 ×10⁻² umol |  |  |  |  |  |  |
| C/C(=N\NC(=O)C1=C(O)c2ccccc2S(=O)(=O)N1C)c1ccccc1Br | 151.7 ×10⁻² umol | 83.6 ×10⁻² umol | 168.5 ×10⁻² umol | 186 ×10⁻² umol | 75.4 ×10⁻² umol | 93.1 ×10⁻² umol | 151 ×10⁻² µmol | 149.9 ×10⁻² umol | 76.2 ×10⁻² umol | 89.4 ×10⁻² umol | 74.5 ×10⁻² µmol | 163.6 ×10⁻² umol |  |  |  |  |  |  |
| C/C(=N\NC(=O)C1=C(O)c2ccccc2S(=O)(=O)N1)c1ccc(Br)cc1 | 143.9 ×10⁻² umol | 85.7 ×10⁻² umol | 173.2 ×10⁻² umol | 188.5 ×10⁻² umol | 74.4 ×10⁻² umol | 96.4 ×10⁻² umol | 130 ×10⁻² µmol | 188.2 ×10⁻² umol | 77.5 ×10⁻² umol | 93.7 ×10⁻² umol | 74.9 ×10⁻² µmol | 191 ×10⁻² umol |  |  |  |  |  |  |
| C/C(=N\NC(=O)C1=C(O)c2ccccc2S(=O)(=O)N1)c1ccc(Cl)cc1Cl | 123.9 ×10⁻² umol | 67.4 ×10⁻² umol | 143.5 ×10⁻² umol | 149 ×10⁻² umol | 62.9 ×10⁻² umol | 74.6 ×10⁻² umol | 119 ×10⁻² µmol | 125.7 ×10⁻² umol | 62 ×10⁻² umol | 71.8 ×10⁻² umol | 59.4 ×10⁻² µmol | 142.5 ×10⁻² umol |  |  |  |  |  |  |
| C/C(=N\NC(=O)C1=C(O)c2ccccc2S(=O)(=O)N1C)c1ccc(Cl)cc1 | 128.6 ×10⁻² umol | 72.6 ×10⁻² umol | 162.3 ×10⁻² umol | 166.4 ×10⁻² umol | 67.2 ×10⁻² umol | 82 ×10⁻² umol | 124 ×10⁻² µmol | 134.4 ×10⁻² umol | 64.3 ×10⁻² umol | 81.7 ×10⁻² umol | 62.2 ×10⁻² µmol | 143.6 ×10⁻² umol | 11 ×10⁻² umol | 12.3 ×10⁻² umol | 11.6 ×10⁻² umol | 30.9 ×10⁻² umol | 31 ×10⁻² umol | 32.3 ×10⁻² umol |
| CN1C(C(=O)NN)=C(O)c2ccccc2S1(=O)=O | >200 ×10⁻² umol | >100 ×10⁻² umol | >200 ×10⁻² umol | >200 ×10⁻² umol | >100 ×10⁻² umol | >100 ×10⁻² umol | > 200 ×10⁻² µmol | >200 ×10⁻² umol | >100 ×10⁻² umol | >100 ×10⁻² umol | > 100 ×10⁻² µmol | >200 ×10⁻² umol |  |  |  |  |  |  |
| C/C(=N\NC(=O)C1=C(O)c2ccccc2S(=O)(=O)N1C)c1ccc(Cl)cc1Cl | 122.7 ×10⁻² umol | 67.3 ×10⁻² umol | 143.1 ×10⁻² umol | 148.3 ×10⁻² umol | 62.7 ×10⁻² umol | 74.2 ×10⁻² umol | 118 ×10⁻² µmol | 125 ×10⁻² umol | 61.5 ×10⁻² umol | 71.6 ×10⁻² umol | 59.1 ×10⁻² µmol | 134.7 ×10⁻² umol |  |  |  |  |  |  |
| CN[C@@H]1[C@H](O[C@H]2[C@H](O[C@H]3[C@H](O)[C@@H](O)[C@H](N=C(N)N)[C@@H](O)[C@@H]3N=C(N)N)O[C@@H](C)[C@]2(O)C=O)O[C@@H](CO)[C@H](O)[C@H]1O [STREPTOMYCIN] |  |  |  |  |  |  |  |  |  |  |  |  | 4.3 ×10⁻² umol | 4.4 ×10⁻² umol | 4.2 ×10⁻² umol | 16.5 ×10⁻² umol | 16.5 ×10⁻² umol | 16.5 ×10⁻² umol |
| C/C(=N\NC(=O)C1=C(O)c2ccccc2S(=O)(=O)N1C)c1ccc(Br)cc1 | 148.4 ×10⁻² umol | 85.5 ×10⁻² umol | 189.8 ×10⁻² umol | >200 ×10⁻² umol | 74.3 ×10⁻² umol | 96 ×10⁻² umol | 142 ×10⁻² µmol | 139.4 ×10⁻² umol | 77.3 ×10⁻² umol | 93.4 ×10⁻² umol | 74.6 ×10⁻² µmol | 177 ×10⁻² umol |  |  |  |  |  |  |
